ChEMBL document CHEMBL4219031, “Identification and Characterization of Von Hippel-Lindau-Recruiting Proteolysis Targeting Chimeras (PROTACs) of TANK-Binding Kinase 1” (J Med Chem, 2018)
pIC50, pKd: −log10 of the molar value. Blank lines part the entries; values can stand above or below the molecule they belong to. Active and inactive are the calls of the source. The calls are words filed in the database; no cut-off is given here.

Assays:
[1] = molecular target: T1, von Hippel-Lindau disease tumor suppressor/Serine/threonine-protein kinase TBK1 (Homo sapiens, UniProt Q9UHD2+P40337); experiment: Induction of VHL-mediated TBK1 degradation in human Panc02.13 cells after 16 hrs by Western blot method; assay type: cell-based
How it was run: (§1)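 For phospho-IRF3 read-out, TLR3 agonist Poly I:C added for the final 3 h. Cells lysed in RIPA buffer with protease/phosphatase inhibitors, lysates clarified at 16,000g, run on SDS-PAGE and immunoblotted for TBK1, pIRF3 and GAPDH.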
Target sequence in this assay (P40337 whole entry, one chain of several): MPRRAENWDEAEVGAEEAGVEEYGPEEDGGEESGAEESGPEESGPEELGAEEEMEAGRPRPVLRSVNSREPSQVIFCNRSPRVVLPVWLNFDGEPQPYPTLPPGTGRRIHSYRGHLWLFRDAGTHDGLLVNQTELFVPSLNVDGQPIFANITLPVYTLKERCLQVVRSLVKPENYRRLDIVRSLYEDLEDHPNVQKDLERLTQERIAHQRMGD

[2] = molecular target: T1, von Hippel-Lindau disease tumor suppressor/Serine/threonine-protein kinase TBK1; experiment: Induction of VHL-mediated TBK1 degradation in human Panc02.13 cells at 1 uM after 16 hrs by Western blot method; assay type: cell-based
How it was run: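 Panc02.13 cells grown in RPMI-1640 with 15% FBS and 10 units/mL human recombinant insulin; compound exposure 16 h, with TLR3 agonist Poly I:C added for the final 3 h. Cells lysed in RIPA buffer with protease and phosphatase inhibitors, lysates clarified at 16,000g for 10 min, resolved by SDS-PAGE and immunoblotted for TBK1, with GAPDH as loading control.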
Target sequence in this assay (P40337 whole entry, looked up, one chain of several): as the sequence (P40337 whole entry, one chain of several) above

[3] = molecular target: T2, Serine/threonine-protein kinase TBK1 (Homo sapiens, UniProt Q9UHD2); experiment: Binding affinity to human full length wild-type TBK1 expressed in mammalian expression system
T2 sequence (Q9UHD2 whole entry): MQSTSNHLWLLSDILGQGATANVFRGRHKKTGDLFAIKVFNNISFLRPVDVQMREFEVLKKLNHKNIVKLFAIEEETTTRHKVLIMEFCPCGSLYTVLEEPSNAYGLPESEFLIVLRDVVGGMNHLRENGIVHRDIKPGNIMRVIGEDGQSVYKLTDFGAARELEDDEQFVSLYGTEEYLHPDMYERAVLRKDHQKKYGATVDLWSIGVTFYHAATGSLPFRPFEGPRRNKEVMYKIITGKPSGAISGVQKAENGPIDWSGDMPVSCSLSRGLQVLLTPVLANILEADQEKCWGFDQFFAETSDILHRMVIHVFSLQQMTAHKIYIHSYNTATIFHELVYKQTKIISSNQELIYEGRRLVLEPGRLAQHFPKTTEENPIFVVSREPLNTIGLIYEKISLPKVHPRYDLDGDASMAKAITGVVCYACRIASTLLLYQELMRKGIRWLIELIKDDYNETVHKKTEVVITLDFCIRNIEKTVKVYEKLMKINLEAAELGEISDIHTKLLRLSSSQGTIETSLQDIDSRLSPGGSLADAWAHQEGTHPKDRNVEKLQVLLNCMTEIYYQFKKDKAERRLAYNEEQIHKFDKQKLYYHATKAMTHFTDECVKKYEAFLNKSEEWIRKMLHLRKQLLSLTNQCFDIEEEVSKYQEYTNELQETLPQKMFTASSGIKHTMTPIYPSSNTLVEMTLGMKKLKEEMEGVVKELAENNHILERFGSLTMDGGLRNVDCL

A549 = experiment: Antiproliferative activity against human A549 cells harboring K-Ras mutant at 10 uM after 72 hrs by CellTiter-Glo assay; assay type: functional, cell-based
How it was run: (§2)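 Lung cancer lines seeded at 5000 cells/well; after 24 h, compound added as 3-fold dilutions (10 μM top final concentration, 0.1% DMSO final). Incubated 72 h, then viability read by CellTiter-Glo luminescence.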

[4] = molecular target: von Hippel-Lindau disease tumor suppressor/Elongin-C/Elongin-B/HIF1A (Homo sapiens, UniProt P40337+Q15369+Q15370+Q16665); experiment: Inhibition of His-tagged VHL/elongin B/elongin C (unknown origin) interaction with HIF1alpha preincubated for 10 mins followed by fluorescin labelled HIF1alpha peptide addition measured after 2 hrs by fluorescence polarization assay; assay type: protein-complex assay
How it was run: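 VHL coexpressed and copurified with Elongin B and C (VCB). Compound preincubated 10 min with VHL in 50 mM Tris pH 7.5, 200 mM NaCl, 2 mM DTT, 1% DMSO. Polarization converted to percent binding against control wells; IC50 from four-parameter fit.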

[5] = molecular target: T1, von Hippel-Lindau disease tumor suppressor/Serine/threonine-protein kinase TBK1; experiment: Induction of VHL-mediated TBK1 degradation in human HCC827 cells harboring wild-type K-Ras at 100 to 300 nM after 16 hrs by Western blot method; assay type: cell-based
Target sequence in this assay (P40337 whole entry, looked up, one chain of several): as the sequence (P40337 whole entry, one chain of several) above

[6] = molecular target: von Hippel-Lindau disease tumor suppressor/Inhibitor of nuclear factor kappa-B kinase subunit epsilon (Homo sapiens) (UniProt Q14164+P40337); experiment: Induction of VHL-mediated IKKepsilon degradation in human Panc02.13 cells up to 3 uM after 16 hrs by Western blot method; assay type: cell-based
[7] = molecular target: T1, von Hippel-Lindau disease tumor suppressor/Serine/threonine-protein kinase TBK1; experiment: Induction of VHL-mediated TBK1 degradation in human Panc02.13 cells at 100 nM after 16 hrs by Western blot method; assay type: cell-based
How it was run: as §1, with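 “Panc02.13 cells grown in RPMI-1640 with 15% FBS and 10 units/mL human recombinant insulin, exposed to compound for 16 h. For” for “For”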
Target sequence in this assay (P40337 whole entry, looked up, one chain of several): as the sequence (P40337 whole entry, one chain of several) above

[8] = molecular target: T1, von Hippel-Lindau disease tumor suppressor/Serine/threonine-protein kinase TBK1; experiment: Induction of VHL-mediated TBK1 degradation in human H2110 cells harboring wild-type K-Ras at 100 to 300 nM after 16 hrs by Western blot method; assay type: cell-based
Target sequence in this assay (P40337 whole entry, looked up, one chain of several): as the sequence (P40337 whole entry, one chain of several) above

[9] = molecular target: T1, von Hippel-Lindau disease tumor suppressor/Serine/threonine-protein kinase TBK1; experiment: Induction of VHL-mediated TBK1 degradation in human Panc02.13 cells at 100 nM after 16 hrs in presence of (2S,4R)-1-((S)-2-acetamido-3,3-dimethylbutanoyl)-4-hydroxy-N-(4-(4-methylthiazol-5-yl)benzyl)pyrrolidine-2-carboxamide by Western blot method; assay type: cell-based
How it was run: as §1, with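 “Panc02.13 cells grown in RPMI-1640 with 15% FBS and 10 units/mL human recombinant insulin, exposed to compound for 16 h. For” for “For”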
Target sequence in this assay (P40337 whole entry, looked up, one chain of several): as the sequence (P40337 whole entry, one chain of several) above

[10] = molecular target: T1, von Hippel-Lindau disease tumor suppressor/Serine/threonine-protein kinase TBK1; experiment: Induction of VHL-mediated TBK1 degradation in human Panc02.13 cells assessed as decrease in Poly(I:C)-induced in IRF3 phosphorylation at 100 nM preincubated for 16 hrs followed by Poly I:C addition measured after 3 hrs by Western blot method; assay type: cell-based
How it was run: as §1, with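 “Panc02.13 cells grown in RPMI-1640 with 15% FBS and 10 units/mL human recombinant insulin, exposed to compound for 16 h. For” for “For”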
Target sequence in this assay (P40337 whole entry, looked up, one chain of several): as the sequence (P40337 whole entry, one chain of several) above

[11] = molecular target: T1, von Hippel-Lindau disease tumor suppressor/Serine/threonine-protein kinase TBK1; experiment: Induction of VHL-mediated TBK1 degradation in human Panc02.13 cells after 16 hrs by Western blot method relative to control; assay type: cell-based
How it was run: as §1, with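 “Panc02.13 cells grown in RPMI-1640 with 15% FBS and 10 units/mL human recombinant insulin, exposed to compound for 16 h. For” for “For”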

[12] = molecular target: T1, von Hippel-Lindau disease tumor suppressor/Serine/threonine-protein kinase TBK1; experiment: Induction of VHL-mediated TBK1 degradation in human Panc02.13 cells at 100 nM after 16 hrs in presence of proteosome inhibitor carfilzomib by Western blot method; assay type: cell-based
How it was run: as §1, with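 “Panc02.13 cells grown in RPMI-1640 with 15% FBS and 10 units/mL human recombinant insulin, exposed to compound for 16 h. For” for “For”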

Homo sapiens = species on record: Homo sapiens; experiment: Antiproliferative activity against human NCI-H2110 cells harboring wild-type K-Ras at 10 uM after 72 hrs by CellTiter-Glo assay; assay type: functional, cell-based; how it was run: as §2
[13] = molecular target: T1, von Hippel-Lindau disease tumor suppressor/Serine/threonine-protein kinase TBK1; experiment: Induction of VHL-mediated TBK1 degradation in human A549 cells harboring K-Ras mutant at 100 nM after 16 hrs by Western blot method; assay type: cell-based
NCI-H23 = experiment: Antiproliferative activity against human H23 cells harboring K-Ras mutant at 10 uM after 72 hrs by CellTiter-Glo assay; assay type: functional, cell-based; how it was run: as §2
[14] = molecular target: T1, von Hippel-Lindau disease tumor suppressor/Serine/threonine-protein kinase TBK1; experiment: Induction of VHL-mediated TBK1 degradation in human H1792 cells harboring K-Ras mutant at 100 to 300 nM after 16 hrs by Western blot method; assay type: cell-based
NCI-H1792 = experiment: Antiproliferative activity against human NCI-H1792 cells harboring K-Ras mutant at 10 uM after 72 hrs by CellTiter-Glo assay; assay type: functional, cell-based; how it was run: as §2
HCC827 = experiment: Antiproliferative activity against human HCC827 cells harboring wild-type K-Ras at 10 uM after 72 hrs by CellTiter-Glo assay; assay type: functional, cell-based; how it was run: as §2
[15] = molecular target: T1, von Hippel-Lindau disease tumor suppressor/Serine/threonine-protein kinase TBK1; experiment: Induction of VHL-mediated TBK1 degradation in human H23 cells harboring K-Ras mutant at 100 to 300 nM after 16 hrs by Western blot method; assay type: cell-based
[16] = molecular target: T3, Serine/threonine-protein kinase TBK1 (Homo sapiens) (UniProt Q9UHD2); experiment: Antagonist activity at TBK1 in human Panc02.13 cells assessed as decrease in Poly(I:C)-induced IRF3 phosphorylation preincubated for 16 hrs followed by Poly I:C addition measured after 3 hrs by Western blot method; assay type: cell-based
T3 sequence (whole entry): T2 sequence (Q9UHD2 whole entry)
How it was run: as §1, with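 “Panc02.13 cells grown in RPMI-1640 with 15% FBS and 10 units/mL human recombinant insulin, exposed to compound for 16 h. For” for “For”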

[17] = molecular target: T1, von Hippel-Lindau disease tumor suppressor/Serine/threonine-protein kinase TBK1; experiment: Induction of VHL-mediated TBK1 degradation in human Panc02.13 cells at 0.1 to 1 uM after 16 hrs by Western blot method; assay type: cell-based
How it was run: as §1, with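 “Panc02.13 cells grown in RPMI-1640 with 15% FBS and 10 units/mL human recombinant insulin, exposed to compound for 16 h. For” for “For”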

von Hippel-Lindau disease tumor suppressor/Elongin-C/Elongin-B/HIF1A, sequence (P40337 whole entry, looked up): as the sequence (P40337 whole entry, one chain of several) above
von Hippel-Lindau disease tumor suppressor/Elongin-C/Elongin-B/HIF1A, sequence (Q15369 whole entry, looked up): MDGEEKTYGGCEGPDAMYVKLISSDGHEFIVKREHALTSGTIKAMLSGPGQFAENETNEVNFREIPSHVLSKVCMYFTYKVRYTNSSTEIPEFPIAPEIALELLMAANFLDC
von Hippel-Lindau disease tumor suppressor/Elongin-C/Elongin-B/HIF1A, sequence (Q15370 whole entry, looked up): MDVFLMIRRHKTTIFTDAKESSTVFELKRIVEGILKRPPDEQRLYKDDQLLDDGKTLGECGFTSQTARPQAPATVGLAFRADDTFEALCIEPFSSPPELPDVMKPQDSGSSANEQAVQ
von Hippel-Lindau disease tumor suppressor/Elongin-C/Elongin-B/HIF1A, sequence (Q16665 whole entry, looked up): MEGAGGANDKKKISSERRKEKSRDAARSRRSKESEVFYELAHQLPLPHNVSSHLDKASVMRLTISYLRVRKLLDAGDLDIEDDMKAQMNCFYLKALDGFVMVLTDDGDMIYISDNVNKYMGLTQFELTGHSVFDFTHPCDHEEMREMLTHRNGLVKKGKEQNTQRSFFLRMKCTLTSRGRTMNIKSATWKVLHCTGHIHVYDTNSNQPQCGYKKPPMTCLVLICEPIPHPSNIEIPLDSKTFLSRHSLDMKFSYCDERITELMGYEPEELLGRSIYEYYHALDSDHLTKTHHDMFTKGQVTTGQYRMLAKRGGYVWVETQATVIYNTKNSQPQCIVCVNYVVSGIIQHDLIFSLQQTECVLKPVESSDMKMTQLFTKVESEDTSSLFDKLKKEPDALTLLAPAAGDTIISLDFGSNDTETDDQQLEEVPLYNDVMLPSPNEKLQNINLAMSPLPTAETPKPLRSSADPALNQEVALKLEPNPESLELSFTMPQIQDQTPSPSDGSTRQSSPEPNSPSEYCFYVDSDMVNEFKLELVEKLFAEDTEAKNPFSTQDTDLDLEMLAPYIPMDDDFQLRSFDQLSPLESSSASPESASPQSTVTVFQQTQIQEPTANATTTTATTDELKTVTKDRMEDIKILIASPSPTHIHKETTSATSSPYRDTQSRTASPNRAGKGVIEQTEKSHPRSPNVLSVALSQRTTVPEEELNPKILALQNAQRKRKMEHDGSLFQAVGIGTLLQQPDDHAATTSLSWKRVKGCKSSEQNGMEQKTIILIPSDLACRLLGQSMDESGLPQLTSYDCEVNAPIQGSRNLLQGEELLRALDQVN
von Hippel-Lindau disease tumor suppressor/Inhibitor of nuclear factor kappa-B kinase subunit epsilon (Homo sapiens), sequence (P40337 whole entry, looked up): as the sequence (P40337 whole entry, one chain of several) above
von Hippel-Lindau disease tumor suppressor/Inhibitor of nuclear factor kappa-B kinase subunit epsilon (Homo sapiens), sequence (Q14164 whole entry, looked up): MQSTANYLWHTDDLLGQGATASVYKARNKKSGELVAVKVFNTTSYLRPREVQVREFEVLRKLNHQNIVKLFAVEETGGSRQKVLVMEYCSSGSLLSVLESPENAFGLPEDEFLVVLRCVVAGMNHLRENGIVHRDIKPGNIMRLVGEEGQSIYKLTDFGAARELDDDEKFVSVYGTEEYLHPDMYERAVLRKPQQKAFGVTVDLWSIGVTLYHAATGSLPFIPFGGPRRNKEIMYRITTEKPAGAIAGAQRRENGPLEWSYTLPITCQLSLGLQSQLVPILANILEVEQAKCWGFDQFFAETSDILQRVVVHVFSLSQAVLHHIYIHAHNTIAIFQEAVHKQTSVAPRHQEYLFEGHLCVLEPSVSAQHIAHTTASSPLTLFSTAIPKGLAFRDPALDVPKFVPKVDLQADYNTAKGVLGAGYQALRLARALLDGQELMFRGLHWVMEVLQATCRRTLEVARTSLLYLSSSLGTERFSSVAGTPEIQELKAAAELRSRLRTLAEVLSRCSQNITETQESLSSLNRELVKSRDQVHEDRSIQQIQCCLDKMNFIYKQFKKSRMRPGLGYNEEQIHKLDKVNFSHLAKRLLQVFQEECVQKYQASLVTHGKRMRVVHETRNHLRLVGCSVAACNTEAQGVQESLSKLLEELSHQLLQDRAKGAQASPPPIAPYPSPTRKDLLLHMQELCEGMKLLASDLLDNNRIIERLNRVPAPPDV

- DC50 [1]: > 1000 nM
- Activity [2]: inactive
- pKd [3]: 8.89
Structure (SMILES): CCOc1ccc(Nc2ncc(Br)c(NCCCN(C)C(=O)C3CCC3)n2)cc1

- pIC50 [4]: 5.31
- Activity [5]: Active
- DC50 [1]: 9 to 12 nM
- Activity [6]: inactive
- Activity [7]: Active
- Activity [8]: Active
- Activity [9]: inactive
- Activity [10]: Active
- Emax [11]: 96%
- Activity [12]: inactive
- Activity [13]: Active
- Activity [14]: Active
- Activity [15]: Active
Structure (SMILES): Cc1ncsc1-c1ccc(CNC(=O)[C@@H]2C[C@@H](O)CN2C(=O)[C@@H](NC(=O)COCCCOCCCCOCCCOc2ccc(Nc3ncc(Br)c(NCCCN(C)C(=O)C4CCC4)n3)cc2)C(C)(C)C)cc1
- Activity (A549): inactive
- Activity (Homo sapiens): inactive
- Activity (NCI-H23): inactive
- Activity (NCI-H1792): inactive
- Activity (HCC827): inactive

- inhibition [16]: Active
- Activity [17]: inactive
- pIC50 [4]: < 4.00
- pKd [3]: 8.23
Structure (SMILES): Cc1ncsc1-c1ccc(CNC(=O)[C@@H]2C[C@H](O)CN2C(=O)[C@@H](NC(=O)COCCCOCCCCOCCCOc2ccc(Nc3ncc(Br)c(NCCCN(C)C(=O)C4CCC4)n3)cc2)C(C)(C)C)cc1
